Source: PubChem BioAssay (Broad Institute)
A selection: hits, their analogues and other compounds. The true share with any hit is near 1.5%.
AF4-AF9 inh – blocks AF4 peptide binding to human AF9 | P42568 | AlphaScreen, biotin-AF4 peptide binding to FLAG-AF9 | inhibition, % at 10 µM | 350,000 compounds, 0.47% hits | AID 651704;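 active = every replicate reaching a set inhibition limit, whatever the replicate mean, cut at about 25% in these data; inconclusive = mean inhibition reaches that limit but some replicates miss it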
RAD52 anneal inh – blocks human RAD52 DNA annealing | P43351 | recombinant RAD52 DNA annealing, FRET fluorescence | inhibition, % at 18.7 µM | 360,000 compounds, 0.46% hits;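 active = every replicate showing at least 50% inhibition; inconclusive = mean inhibition at least 50% but not in every replicate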
S100A4 inh HTS – inhibitors of human S100A4 binding to myosin IIA peptide; P26447; S100A4/TAMRA-MyoIIA peptide fluorescence polarization; inhibition, % at 10.7 µM; 360,000 compounds, 0.14% hits;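 active = mean inhibition of at least 70% across replicates, with every replicate also reaching that level; inconclusive = mean inhibition reaches 70% but some replicates fall short; inactive = mean inhibition below 70%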
Target sequence (P26447 whole entry, looked up): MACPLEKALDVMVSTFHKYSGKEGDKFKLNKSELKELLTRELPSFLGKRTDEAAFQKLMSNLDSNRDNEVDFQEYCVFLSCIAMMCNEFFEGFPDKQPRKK
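assay system = human S100A4 monomer with TAMRA-labelled myosin IIA peptide | also added = labelled myosin peptide probe, 5 nM | incubation = 5 min between mix addition and reading | control set = DMSO and TFP controls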
dFosB act-1 – enhances mouse delta FosB homodimer DNA binding. purified delta FosB, TAMRA-CDK5 oligo fluorescence polarization; percent of positive-control signal above neutral wells. P13346. 340,000 compounds, 0.99% hits. activation, % at 25 µM;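 active = mean activation above about 17%, with every replicate also reaching it, limit read from the data, passing the limit was not always enough; inconclusive = only one of the two conditions met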
Target sequence (P13346 whole entry, looked up): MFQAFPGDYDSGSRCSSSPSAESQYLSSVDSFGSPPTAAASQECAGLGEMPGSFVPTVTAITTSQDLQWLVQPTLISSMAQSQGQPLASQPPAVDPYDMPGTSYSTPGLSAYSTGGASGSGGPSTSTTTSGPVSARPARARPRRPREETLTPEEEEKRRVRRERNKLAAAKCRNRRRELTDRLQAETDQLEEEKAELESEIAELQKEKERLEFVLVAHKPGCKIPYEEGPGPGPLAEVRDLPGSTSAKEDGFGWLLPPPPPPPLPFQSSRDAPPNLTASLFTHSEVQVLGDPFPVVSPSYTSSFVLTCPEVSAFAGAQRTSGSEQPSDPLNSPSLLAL
RAD54 branch – blocks human RAD54 Holliday junction branch migration. Q92698. FAM/BHQ fluorescence. inhibition, % at 10.4 µM. 360,000 compounds, 0.14% hits;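 active = mean normalized replicate activity at least 40 and at least half of replicates scoring 40 or more; inconclusive = only one of the two criteria met; inactive = mean below 40 and under half of replicates reaching 40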;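 also: inhibitors cause a drop in the FAM fluorescence signal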
dFosB act-2 – delta FosB (mouse) homodimer activation; shares compounds with dFosB act-1; purified delta FosB, TAMRA-CDK5 oligo fluorescence polarization; normalised: neutral wells 0, positive control 100; activation, % at 24.9 µM; 2,400 tested, under 10 active; AID 588690;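 active = highest replicate activation at or above 34% and every replicate reaching that threshold; inconclusive = meets only one of the two criteria; inactive = meets neither criterion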;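 also: higher polarization means more probe DNA bound by delta FosB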
Hits are given with their value; i = inactive; ? = inconclusive; nt = no result given.

SMILES	AF4-AF9 inh	RAD52 anneal inh	S100A4 inh HTS	dFosB act-1	RAD54 branch	dFosB act-2
COc1cc(NC(=O)c2ccc3c(=O)n(Cc4ccco4)c(=S)[nH]c3c2)cc(OC)c1OC	nt	nt	nt	31	i	i
CC(C)NC(=O)Nc1ccc2c(c1)CC(=O)N([C@@H](C)CO)C[C@@H](C)[C@H](CN(C)C(=O)Nc1ccc(F)cc1)O2	i	i	nt	nt	i	nt
O=C(NCCCN1CCCCCC1)c1cc2c(=O)oc3ccccc3c2s1	i	i	i	i	i	nt
COc1ccccc1OCC(=O)Nc1ccc(S(=O)(=O)N2CCCCCC2)cc1	i	i	i	i	i	nt
CNc1nc(N/N=C/c2ccc([N+](=O)[O-])cc2)nc(Nc2ccccc2)n1	i	i	i	41	nt	i
Fc1ccc(Nc2nc(Oc3ccc4c(c3)OCO4)nc(N3CCOCC3)n2)c(F)c1	nt	nt	nt	61	i	i
CCN1CCN(Cc2ccc(NC(=O)c3cc(NC(=O)N4CCNC4=O)cc(OC)c3)cc2C(F)(F)F)CC1	i	i	i	i	i	nt
Cc1ccc(Cl)cc1NC(=O)c1ccccc1OCC(=O)Nc1ccc(Cl)cc1	i	i	i	33	nt	i
C[C@@H](NC(=O)C[C@@H]1C=C[C@@H](NC(=O)C2CC2)[C@H](CO)O1)c1ccccc1	i	i	i	nt	i	nt
CN1C(=O)c2cc(NC(=O)Nc3ccc(Cl)cc3)ccc2OC[C@H]2O[C@H](CC(=O)O)CC[C@H]21	i	i	i	nt	i	nt
C/C=C/c1cnc2c(c1)C(=O)N([C@@H](C)CO)C[C@@H](C)[C@H](CN(C)Cc1ccc(F)cc1)O2	i	i	i	nt	i	nt
CCOC(=O)c1c(-c2ccccc2)oc2ccc(OCC)cc12	nt	nt	nt	i	i	nt
CC(C)NC(=O)N(C)C[C@@H]1Oc2ncc(C#Cc3ccc(F)cc3)cc2C(=O)N([C@@H](C)CO)C[C@H]1C	i	i	i	nt	i	nt
COc1ccc(/C=C2/SC(=O)N(CC(=O)NCCC(C)C)C2=O)cc1OC	i	i	i	17.0	nt	i
COc1ccc(Cn2c(CCC(=O)Nc3ccc(C)c(C)c3)nc3cccnc32)cc1	nt	nt	nt	18	i	i
CCCC#Cc1cnc2c(c1)C(=O)N([C@H](C)CO)C[C@H](C)[C@@H](CN(C)C(=O)Cc1ccncc1)O2	i	i	i	nt	i	nt
COc1cccc(-c2ccc(CC[C@H]3O[C@H]4CC[C@H](CO)O[C@H]4C[C@@H]3NS(C)(=O)=O)cc2)c1	nt	i	i	nt	nt	nt
COc1ccc(C2c3c(ncn(Cc4ccco4)c3=N)Oc3ccc4ccccc4c32)cc1 (stereo unspecified)	i	i	i	45	i	i
Cn1c(=O)oc2cc(S(=O)(=O)N3CCCC(C(=O)NCc4ccc5c(c4)OCO5)C3)ccc21 (stereo unspecified)	i	i	i	46	i	i
Nc1nonc1-n1nnc(C(=O)N/N=C/c2ccc(F)cc2)c1-c1cccs1	i	i	i	55	i	i
COc1ccccc1NS(=O)(=O)c1ccc(O)c(C(=O)OCC(=O)Nc2ccccc2F)c1	i	i	i	i	i	nt
O=C([C@@H]1[C@@H](CO)[C@@H]2Cn3c(ccc(-c4ccccc4)c3=O)[C@@H]2N1CCC(F)(F)F)N1CCOCC1	i	i	i	nt	i	nt
C=CCn1cc(C(=O)NCCCOC)c(=O)c2cc(S(=O)(=O)N(CC)CC)ccc21	nt	nt	nt	i	nt	nt
S=C(N/N=C/c1ccccc1Cl)Nc1cccc(Cl)c1Cl	i	i	i	36.5	nt	i
COc1ccccc1Nc1nnc(SCC(=O)Nc2cc(C)on2)s1	nt	nt	nt	i	i	nt
SMILES	AF4-AF9 inh	RAD52 anneal inh	S100A4 inh HTS	dFosB act-1	RAD54 branch	dFosB act-2
CC(C)Cc1nnc(NC(=O)CCC(=O)NCc2ccccc2Cl)s1	i	i	i	19	nt	i
CC(C)CCNc1nc(-c2ccco2)c2c(c1C#N)CCCC2	nt	nt	nt	i	i	nt
CC(C)c1ccc(NC(=O)Cn2nnc(C(=O)NCc3ccc4c(c3)OCO4)c2N)cc1	i	i	i	31	i	i
O=C(C[C@@H]1CC[C@@H]2[C@H](COC[C@H](O)CN2C(=O)Nc2ccc(F)cc2)O1)NCCc1ccccc1	i	i	i	nt	i	nt
COc1cc(NC(=O)c2cc(S(=O)(=O)N3CCCCC3)c[nH]2)cc(OC)c1	i	i	i	100	i	i
C/C(=N\NC(=O)c1c(Cl)c(C)nn1C)c1cccc(NC(=O)COc2ccccc2)c1	nt	nt	nt	28.5	i	i
COc1ccc(S(=O)(=O)Nc2ccc3c(c2)C(=O)N([C@H](C)CO)C[C@@H](C)[C@H](CN(C)S(=O)(=O)c2ccccc2)OCCCC[C@H](C)O3)cc1	i	i	i	nt	nt	nt
O=C(C[C@@H]1C[C@@H]2c3cc(NC(=O)Nc4ccccc4)ccc3O[C@@H]2[C@H](CO)O1)NCC(F)(F)F	i	i	i	nt	i	nt
Cc1ccc(C(=O)C[n+]2ccc(Cc3ccccc3)cc2)cc1	i	i	i	i	nt	nt
COc1ccc(CNC(=O)CCCCCNc2nc(=S)[nH]c3ccccc23)cc1	i	i	i	39	i	i
CC(=O)c1ccc(NC(=O)CSc2nc(N3CCOCC3)nc(N3CCOCC3)n2)cc1	i	i	i	i	i	nt
CCOC(=O)c1c(C)[nH]c2cc(Br)c(OC)cc12	nt	nt	nt	18	i	i
CC(=O)c1ccc(NC(=O)CSc2nnc(NC(=O)c3ccco3)s2)cc1	nt	nt	nt	28.2	i	i
CCOc1cc(/C=C(/C#N)c2nc3ccccc3[nH]2)ccc1Oc1ccc([N+](=O)[O-])cn1	i	i	i	50	i	i
Cc1cccc(NC(=S)N/N=C/c2ccc(Cl)c([N+](=O)[O-])c2)c1	nt	nt	nt	20	i	i
COc1ccc(Nc2nc(Nc3ccc(OC)cc3)nc(SC3=NCCS3)n2)cc1	nt	i	i	37.1	i	i
C=CCn1c(SCC(=O)Nc2sccc2C#N)nc2sc(C)c(C)c2c1=O	nt	i	i	23	i	i
O=C(Nc1ccc(NS(=O)(=O)c2ccccc2)cc1)c1ccc(Cl)cc1	i	i	i	26	i	i
COCCN(C[C@@H]1N[C@@H](CO)[C@@H]1c1ccc(-c2ccc(F)cc2)cc1)C(C)=O	i	i	i	nt	i	nt
Cc1ccc(NC(=O)COc2ccccc2C(=O)Nc2ccccc2)cc1Cl	nt	nt	nt	i	nt	nt
O=C(Nc1nc2c(Cl)ccc(Cl)c2s1)C1CC1	i	i	i	28	i	i
CC(C)c1cn(CC[C@@H]2CC[C@H](NC(=O)Nc3cc(Cl)cc(Cl)c3)[C@@H](CO)O2)nn1	i	i	i	nt	i	nt
Cn1c(=O)c2c(ncn2CC(=O)Nc2nc(-c3ccc(F)c(F)c3)cs2)n(C)c1=O	i	i	i	32	i	i
